Here are results for 16 compounds from ChEMBL document CHEMBL3745632, “Development of a novel sulfonate ester-based prodrug strategy” (Bioorg Med Chem Lett, 2016).

The nature of data set [1]: Drug level in HEPES buffer treated with 200 uM (S)-4-sulfamoylphenyl 3-(2-amino-4-methylpentanamido)propane-1-sulfonate in presence of aeromonas proteolytica aminopeptidase by spectrophotometry. The format is ADME. The note with it: vibrio proteolyticus. In outline: (§1)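 Each substrate (50 or 200 μM) was incubated with AAP (1.05 units/mL) in 50 mM HEPES (pH 8.0) containing 2% DMSO for varying periods. Release of the corresponding phenol was monitored over time.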

Data set [2] can be described thus: Drug level in HEPES buffer treated with 2 mM (S)-2-methylquinolin-8-yl 3-(2-amino-4-methylpentanamido)propane-1-sulfonate for 12 hrs in presence of aeromonas proteolytica aminopeptidase by spectrophotometry. The following applies: vibrio proteolyticus. The format is ADME.
The nature of data set [3]: Drug level in HEPES buffer treated with 200 uM (S)-4-(trifluoromethyl)phenyl 3-(2-amino-4-methylpentanamido)propane-1-sulfonate in presence of aeromonas proteolytica aminopeptidase by spectrophotometry. The format is ADME. The note with it: vibrio proteolyticus. The method in brief: as §1
Data set [4] is described as follows: Drug level in HEPES buffer treated with 50 uM (S)-2-methylquinolin-8-yl 3-(2-amino-4-methylpentanamido)propane-1-sulfonate in presence of aeromonas proteolytica aminopeptidase by spectrophotometry. The format is ADME. The note with it: vibrio proteolyticus. The method in brief:
as §1

Data set [5] is described as follows: Drug level in HEPES buffer treated with 200 uM (S)-4-chlorophenyl 3-(2-amino-4-methylpentanamido)propane-1-sulfonate in presence of aeromonas proteolytica aminopeptidase by spectrophotometry. The format is ADME. The following applies: vibrio proteolyticus. In outline: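 Compound at 200 μM incubated for a given period with Aeromonas proteolytica aminopeptidase (1.05 units/mL) in 50 mM HEPES, pH 8.0, containing 2% DMSO. Liberation of the corresponding phenol was followed over time to evaluate the intramolecular cyclization rate k₂.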

Data set [6] can be described thus: Retention time of compound by HPLC analysis. The format is physicochemical.
Data set [7] concerns Liver. Put plainly: Drug level in CD1 mouse liver S9 fraction treated with 5 mM (S)-2-methylquinolin-8-yl 3-(2-amino-4-methylpentanamido)propane-1-sulfonate after 3 hrs by HPLC analysis. The format is ADME, subcellular. The following applies: s9, 3 h.
In data set [8] the test system is Serum. Put plainly: Drug level in human serum treated with 5 mM (S)-2-methylquinolin-8-yl 3-(2-amino-4-methylpentanamido)propane-1-sulfonate after 24 hrs by HPLC analysis. Format: ADME, cell-free.
Data set [9] is described as follows: Inhibition of aeromonas proteolytica aminopeptidase at 5 uM incubated at pH 8 and 30 degC followed by addition of 50 uM L-leucine-p-nitroanilide substrate by spectrophotometry. The note with it: vibrio proteolyticus, pH 8, 5 µM. In outline:
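The prodrug (5 μM) was preincubated with AAP (0.02 units/mL) at pH 8.0 and 30 °C for set times in 10 mM HEPES (pH 8.0) containing 2% DMSO. L-leucine-p-nitroanilide (50 μM) was then added, and its hydrolysis was followed at 25 °C by ΔAbs405 from released p-nitroaniline (ε405 = 10300). In the control, the prodrug was preincubated without enzyme, and AAP was added together with the substrate.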

Data set [10] in a line: Drug metabolism in HEPES buffer assessed as aeromonas proteolytica aminopeptidase-mediated compound hydrolysis at 2 mM by spectrophotometry. Format: ADME. The following applies: vibrio proteolyticus, 2000 µM.
A short description of data set [11]: Drug metabolism in HEPES buffer assessed as aeromonas proteolytica aminopeptidase-mediated 4-chlorophenol formation at 200 uM by spectrophotometry. The following applies: vibrio proteolyticus. Format: ADME. In outline: as §1
Data set [12] is described as follows: Drug metabolism in HEPES buffer assessed as aeromonas proteolytica aminopeptidase-mediated Isothiazolidine 1,1-dioxide formation at 200 uM by spectrophotometry. The format is ADME. The note with it: vibrio proteolyticus.
The nature of data set [13]: Dissociation constant, pKa of the compound. Format: physicochemical.
Data set [14] can be described thus: Drug metabolism in HEPES buffer assessed as aeromonas proteolytica aminopeptidase-mediated 4-(trifluoromethyl)phenol formation at 200 uM by spectrophotometry. The following applies: vibrio proteolyticus. The format is ADME. In outline:
as §1

Data set [15] in a line: Metabolic stability in CD1 mouse liver S9 fraction assessed as compound remaining at 5 mM by HPLC analysis. The format is ADME, subcellular. The following applies: read-out: Stability.
Data set [16] relates to Serum. Put plainly: Metabolic stability in human serum assessed as compound decomposed at 5 mM by HPLC analysis. The format is ADME. The note with it: 5000 µM.
Data set [17] is described as follows: Metabolic stability in human serum assessed as compound decomposed at 5 mM after 24 hrs by HPLC analysis. Format: ADME. The note with it: read-out: Drug metabolism.
The nature of data set [18]: Drug metabolism in HEPES buffer assessed as aeromonas proteolytica aminopeptidase-mediated Isothiazolidine 1,1-dioxide formation at 2 mM after 12 hrs by spectrophotometry. The following applies: vibrio proteolyticus, 2000 µM. The format is ADME.
Data set [19] can be described thus: Drug metabolism in HEPES buffer assessed as aeromonas proteolytica aminopeptidase-mediated 5-chloroquinolin-8-yl 3-chloropropane-1-sulfonate formation at 2 mM after 12 hrs by spectrophotometry. The format is ADME. The following applies: vibrio proteolyticus, 2000 µM.
Data set [20] in a line: Drug metabolism in HEPES buffer assessed as aeromonas proteolytica aminopeptidase-mediated Isothiazolidine 1,1-dioxide formation at 50 uM by spectrophotometry. Format: ADME. The following applies: vibrio proteolyticus.
A short description of data set [21]: Drug metabolism in CD1 mouse S9 fraction assessed as 2-methylquinolin-8-yl 3-aminopropane-1-sulfonate formation at 5 mM after 3 hrs by HPLC analysis. Format: ADME, Liver. The following applies: s9, 3 h, 5000 µM.
Data set [22] has as its system Serum. Put plainly: Drug metabolism in human serum assessed as 2-methylquinolin-8-yl 3-aminopropane-1-sulfonate formation at 5 mM after 24 hrs by HPLC analysis. The format is ADME, cell-free. The note with it: 5000 µM.
The nature of data set [23]: Drug metabolism in HEPES buffer assessed as aeromonas proteolytica aminopeptidase-mediated 2-methylquinolin-8-ol formation at 50 uM by spectrophotometry. The following applies: vibrio proteolyticus. The format is ADME. In outline:
as §1

For data set [24], the system named is Serum. Put plainly: Drug metabolism in human serum assessed as 2-methylquinolin-8-ol formation at 5 mM after 24 hrs by HPLC analysis. The following applies: 5000 µM. The format is ADME, cell-free.
A short description of data set [25]: Drug metabolism in HEPES buffer assessed as aeromonas proteolytica aminopeptidase-mediated 5-chloroquinolin-8-yl 4-chlorobutane-1-sulfonate formation at 2 mM after 12 hrs by spectrophotometry. The format is ADME. The following applies: vibrio proteolyticus, 2000 µM.
Data set [26] is described as follows: Drug metabolism in HEPES buffer assessed as aeromonas proteolytica aminopeptidase-mediated 2-methylquinolin-8-ol formation at 2 mM after 12 hrs by spectrophotometry. Format: ADME. The note with it: vibrio proteolyticus, 2000 µM.
A short description of data set [27]: Drug metabolism in HEPES buffer assessed as aeromonas proteolytica aminopeptidase-mediated compound hydrolysis at 1.3 mM by spectrophotometry. The note with it: vibrio proteolyticus, 1300 µM. The format is ADME.
Data set [28] in a line: Drug metabolism in HEPES buffer assessed as aeromonas proteolytica aminopeptidase-mediated 4-hydroxybenzenesulfonamide formation at 200 uM by spectrophotometry. The format is ADME. The note with it: vibrio proteolyticus. The method in brief:
as §1

Data set [29] can be described thus: Inhibition of aeromonas proteolytica aminopeptidase using L-leucine-p-nitroanilide as substrate by spectrophotometry. On the set-up: species or system Vibrio proteolyticus.

A word on the pKa: it is the pH at which an ionisable group is half protonated. A higher pKa goes with a group that holds its proton tightly. Broadly, the Ki is a dissociation constant, usually derived from enzyme kinetics or from competition with a known ligand. Low readings indicate higher affinity, high ones lower affinity.

In the case of `NS(=O)(=O)c1ccc(O)cc1`, the Drug metabolism entry in data set [1] is on record as “metabolite_detected”.
In the case of `O=S1(=O)CCCN1`, the Drug metabolism entry in data set [2], in data set [3], in data set [1], in [4] and in data set [5] was “metabolite_detected” each time.
Take `Cc1ccc2cccc(OS(=O)(=O)CCCN)c2n1`: in data set [6], the Retention_time is listed as 6.5 min. For the same compound, the Drug metabolism entry in [7] and in data set [8] was “metabolite_detected” throughout.
Regarding `CC(C)C[C@H](N)C(=O)NCCCS(=O)(=O)Oc1ccc(Cl)c2cccnc12`, the “inhibition (INH)” value in data set [9] is given as “Active”.
With `Cc1ccc2cccc(OS(=O)(=O)CCCCNC(=O)[C@@H](N)CC(C)C)c2n1`, in [10], the Drug metabolism result is listed as “metabolite_detected”.
For the compound `CC(C)C[C@H](N)C(=O)NCCCS(=O)(=O)Oc1ccc(Cl)cc1`, the Drug metabolism entry in [11] and in data set [12] was “metabolite_detected” each time. Also, the pKa in data set [13] was determined as 9.6.
With `CC(C)C[C@H](N)C(=O)NCCCCS(=O)(=O)Oc1ccc(Cl)c2cccnc12`, the “inhibition (INH)” value in data set [9] was “Active”.
For the compound `CC(C)C[C@H](N)C(=O)NCCCS(=O)(=O)Oc1ccc(C(F)(F)F)cc1`, the Drug metabolism result in [14] and in data set [12] was “metabolite_detected” in each case. The pKa in data set [13] turned out to be 8.9.
The compound `Cc1ccc2cccc(OS(=O)(=O)CCCN=[N+]=[N-])c2n1` showed a Retention_time in [6] of 17.5 min. Also, the remaining in data set [15] came out at 88%. In addition, the Stability result in [16] is “Stable”.
Consider `Cc1ccc2cccc(OS(=O)(=O)CCCNC(=O)[C@@H](N)CC(C)C)c2n1`, for which the metabolised at 24 h, 5000 µM in data set [17] stood at 35%. Also, the Drug metabolism entry is listed as “metabolite_detected” in [18]; “metabolite_notdetected” in [19]; “metabolite_detected” in [20]; “metabolite_detected” in data set [21]; “metabolite_detected” in data set [22]; “metabolite_detected” in data set [23]. Besides, the Drug metabolism result in data set [24] is “metabolite_detected”; in data set [25], “metabolite_notdetected”; in data set [26], “metabolite_detected”. Further, in [6], the Retention_time stood at 21 min. The pKa in [13] came to 10.9.
Turning to `Cc1ccc2cccc(OS(=O)(=O)CCNC(=O)[C@@H](N)CC(C)C)c2n1`, the Drug metabolism result in [27] is given as “metabolite_detected”.
`CC(C)C[C@H](N)C(=O)NCCCS(=O)(=O)Oc1ccc(S(N)(=O)=O)cc1`: the Drug metabolism entry in [28] and in data set [12] was “metabolite_detected” throughout. Further, in data set [13], the pKa stood at 8.3.
In the case of `Oc1ccc(C(F)(F)F)cc1`, the Drug metabolism entry in data set [3] is on record as “metabolite_detected”.
As for `Cc1ccc2cccc(O)c2n1` [8-HYDROXY QUINALDINE], the Drug metabolism result in data set [2], in data set [4] and in data set [8] was “metabolite_detected” throughout. Moreover, the Retention_time in data set [6] was found to be 4.6 min.
`Oc1ccc(Cl)c2cccnc12` [CLOXYQUIN]: the Ki in data set [29] worked out at 190 nM.
For `Oc1ccc(Cl)cc1` [PARACHLOROPHENOL], the Drug metabolism entry in [5] is “metabolite_detected”.
